Fam108B counter = blocks mouse Fam108B hydrolase in RBBP9 counter-screen | recombinant Fam108B, FP-Rh probe fluorescence polarization | inhibition, % at 9.51 µM | 300,000 compounds, 0.33% hits | AID 1947;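 active = inhibition above the screen mean inhibition plus 3 SD, computed separately per campaign, cut at about 18% in these data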;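 note: inhibitors lower polarization as less probe binds the enzyme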
LYPLA1 inh = counter-screen for PME1 inhibitors: inhibitors of human LYPLA1 | AID 2174 | recombinant LYPLA1, FP-Rh probe fluorescence polarization | O75608 | 320,000 compounds, 0.16% hits | inhibition, % at 5.9 µM;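 active = inhibition above the mean of all tested compounds plus 3 SD, set per campaign, cut at about 14% in these data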;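 note: inhibitors block serine hydrolase probe labeling of LYPLA1 so polarization falls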
PME-1 primary = PME-1 (human) inhibition. Q9Y570. recombinant PME-1, FP-Rh probe fluorescence polarization. inhibition, % at 5.9 µM. 320,000 compounds, 0.53% hits. AID 2130;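 active = inhibition above the campaign mean of all compounds plus 3 SD, cut at about 26% in these data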;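 note: competitive labeling of PME-1 active site by serine hydrolase directed probe; inhibitors block probe labeling so polarization falls and inhibition rises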
RBBP9 inh = human RBBP9 hydrolase inhibition | O75884 | recombinant RBBP9, FP-Rh probe fluorescence polarization | inhibition, % at 7.94 µM | 220,000 compounds, 0.2% hits | AID 1515;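 active = inhibition above the campaign mean of all tested compounds plus 3 SD, cut at about 14% in these data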
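System: RBBP9 protein | Quantity: 2.5 µM RBBP9 dispensing solution, before mixing | Reagent: FP-Rh probe, 375 nM dispensing solution | Timing: Enzyme-compound preincubation 30 min, then probe labeling 45 min, 25 °C | Measured by: Fluorescence polarization | Read-out: % inhibition | Replication: One well per compound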
PAD4 FP inh = blocks human protein arginine deiminase 4. Q9UM07. recombinant PAD4, RCA probe fluorescence polarization. inhibition, % at 6.36 µM. 330,000 compounds, 0.41% hits. AID 485272;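 active = percent inhibition above a cutoff equal to the mean of all tested compounds plus 3 SD, cut at about 15% in these data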
Target sequence (Q9UM07 whole entry, looked up): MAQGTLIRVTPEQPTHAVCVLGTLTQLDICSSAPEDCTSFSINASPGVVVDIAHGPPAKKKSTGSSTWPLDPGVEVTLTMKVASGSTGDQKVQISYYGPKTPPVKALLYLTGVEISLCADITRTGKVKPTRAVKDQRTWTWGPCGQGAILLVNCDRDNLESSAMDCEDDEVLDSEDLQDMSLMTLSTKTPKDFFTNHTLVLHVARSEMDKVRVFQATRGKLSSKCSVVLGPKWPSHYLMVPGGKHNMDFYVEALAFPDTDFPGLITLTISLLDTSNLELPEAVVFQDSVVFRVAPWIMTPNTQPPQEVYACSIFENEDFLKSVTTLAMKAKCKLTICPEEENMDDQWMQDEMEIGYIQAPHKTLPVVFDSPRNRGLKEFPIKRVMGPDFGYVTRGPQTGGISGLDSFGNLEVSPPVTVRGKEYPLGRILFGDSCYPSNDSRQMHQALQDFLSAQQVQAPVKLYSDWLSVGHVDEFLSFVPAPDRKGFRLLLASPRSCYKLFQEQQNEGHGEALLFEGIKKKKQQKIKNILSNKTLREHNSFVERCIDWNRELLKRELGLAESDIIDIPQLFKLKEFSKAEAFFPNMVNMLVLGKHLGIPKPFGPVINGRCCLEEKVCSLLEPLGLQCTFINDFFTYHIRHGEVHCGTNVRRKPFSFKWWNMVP
LYPLA2 counter = counter-screen for PME1 inhibitors: inhibitors of human LYPLA2; 320,000 compounds, 0.38% hits; AID 2177; inhibition, % at 5.9 µM; recombinant LYPLA2, FP-Rh probe fluorescence polarization;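 active = inhibition above the screen-wide mean plus 3 SD, limit set per campaign, cut at about 26% in these data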
PAD4 confirm = confirmation of human PAD4 inhibitors | inhibition, % at 6.36 µM | 1,200 compounds, 28% hits | shares compounds with PAD4 FP inh | recombinant PAD4, RCA probe fluorescence polarization;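 active = mean inhibition across replicates above the hit cutoff set by the earlier primary screen, cut at about 15% in these data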;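 note: inhibitors block active-site labeling by the probe so polarization falls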
Numbers stand for hits. Most compounds without a hit are left out; they make up all but 1.3% or so of the library.

Screening CCOc1ccc(NC(=O)CN2CCN(CC(=O)Nc3ccc(Cl)c(C(F)(F)F)c3)CC2)cc1 returned Fam108B counter inactive, LYPLA1 inh inactive, PME-1 primary inactive, RBBP9 inh inactive, PAD4 FP inh inactive and LYPLA2 counter inactive.
For COc1ccc(C2=NS(=O)(=O)N(C)C(C(=O)NC3CCCCC3)=C2)cc1OC the results were Fam108B counter inactive, LYPLA1 inh inactive, PME-1 primary inactive, PAD4 FP inh inactive and LYPLA2 counter inactive.
For Cc1oc2c(C)c(O)ccc2c(=O)c1-c1ccc2ccccc2n1 the results were Fam108B counter inactive, LYPLA1 inh inactive, PME-1 primary inactive, RBBP9 inh inactive, PAD4 FP inh 84, LYPLA2 counter inactive and PAD4 confirm inactive.
For COc1ccc2c3c(c(=O)oc2c1OCC(N)=O)CCCC3 the results were Fam108B counter inactive, LYPLA1 inh inactive, PME-1 primary inactive, RBBP9 inh inactive, PAD4 FP inh inactive and LYPLA2 counter inactive.
For Cc1cccc(N(Cc2ccccc2)C(=O)c2ccc(CS(C)(=O)=O)cc2)c1 the results were Fam108B counter inactive, LYPLA1 inh inactive, PME-1 primary inactive, PAD4 FP inh inactive and LYPLA2 counter inactive.
For c1ccc(Cc2nnc3n2N=C(c2ccccc2)CS3)cc1 the results were Fam108B counter inactive, LYPLA1 inh inactive, PME-1 primary inactive, RBBP9 inh inactive, PAD4 FP inh inactive and LYPLA2 counter inactive.
Screening CC12CCC(=O)N1C(C(=O)Nc1ccccc1F)CS2 (stereo not drawn) returned Fam108B counter inactive, LYPLA1 inh inactive, PME-1 primary inactive, PAD4 FP inh inactive and LYPLA2 counter inactive.
CC1(c2ccc(OC(F)F)cc2)NC(=O)N(CC(=O)c2ccc3c(c2)OCO3)C1=O (stereo not drawn) was read as Fam108B counter inactive, LYPLA1 inh inactive, PME-1 primary inactive, PAD4 FP inh inactive and LYPLA2 counter inactive.
For c1ccc(Nc2ccccc2Nc2ccccn2)nc1 the results were Fam108B counter inactive, LYPLA1 inh inactive, PME-1 primary inactive, RBBP9 inh inactive, PAD4 FP inh 30, LYPLA2 counter inactive and PAD4 confirm inactive.
Screening O=C(Nc1ccn(Cc2ccc(Cl)cc2)n1)c1ccc2c(c1)OCO2 returned Fam108B counter inactive, LYPLA1 inh inactive, PME-1 primary inactive, RBBP9 inh inactive, PAD4 FP inh inactive and LYPLA2 counter inactive.
COc1cc(-c2nc(C(=O)NCC3CCCO3)cc3c2[nH]c2ccccc23)cc(OC)c1OC (stereo not drawn) was read as Fam108B counter inactive, LYPLA1 inh inactive, PME-1 primary inactive, PAD4 FP inh 33, LYPLA2 counter inactive and PAD4 confirm 38.
Screening COc1ccccc1C1c2ccc3ccccc3c2Oc2ncn(CCCO)c(=N)c21 (stereo not drawn) returned Fam108B counter inactive, LYPLA1 inh inactive, PME-1 primary inactive, PAD4 FP inh inactive and LYPLA2 counter inactive.
For CC(=O)n1cc(N(C(=O)CCl)c2ccc(Cl)cc2)c2ccccc21 the results were Fam108B counter inactive, LYPLA1 inh inactive, PME-1 primary inactive, RBBP9 inh inactive, PAD4 FP inh 20, LYPLA2 counter inactive and PAD4 confirm 51.
Screening Oc1ccc(Br)cc1-c1cc(-c2ccccc2)n[nH]1 returned Fam108B counter inactive, LYPLA1 inh inactive, PME-1 primary inactive, RBBP9 inh inactive, PAD4 FP inh inactive and LYPLA2 counter inactive.
COC(=O)c1cc(C#N)c(N2CCN(C)CC2)nc1C was read as Fam108B counter inactive, LYPLA1 inh inactive, PME-1 primary inactive, RBBP9 inh inactive, PAD4 FP inh inactive and LYPLA2 counter inactive.
Screening COc1ccc2c(c1)CCc1cn3nc(C)cc3nc1-2 returned Fam108B counter inactive, LYPLA1 inh inactive, PME-1 primary inactive, RBBP9 inh inactive, PAD4 FP inh 15.7, LYPLA2 counter inactive and PAD4 confirm inactive.
COc1ccccc1C1c2ccc3ccccc3c2Oc2ncn(CCN(C)C)c(=N)c21 (stereo not drawn) was read as Fam108B counter inactive, LYPLA1 inh inactive, PME-1 primary inactive, PAD4 FP inh 19, LYPLA2 counter inactive and PAD4 confirm inactive.
Screening O=C(c1ccco1)N1CCN(CCCCN2C(=O)c3ccccc3C2=O)CC1 returned Fam108B counter inactive, LYPLA1 inh inactive, PME-1 primary inactive, RBBP9 inh inactive, PAD4 FP inh inactive and LYPLA2 counter inactive.
COc1cccc(/C=N/Nc2cc(Cl)nc(C)n2)c1O was read as Fam108B counter inactive, LYPLA1 inh inactive, PME-1 primary inactive, RBBP9 inh inactive, PAD4 FP inh inactive and LYPLA2 counter inactive.
CN(CCO)c1nc(N)c2c(N)nc3c(c2c1C#N)CC(=O)N3C1CCCC1 was read as Fam108B counter inactive, LYPLA1 inh inactive, PME-1 primary inactive, RBBP9 inh inactive, PAD4 FP inh 15.9, LYPLA2 counter inactive and PAD4 confirm inactive.
For Cc1ccc(NC(=O)CCNS(=O)(=O)c2ccc3[nH]c(=O)oc3c2)cc1F the results were Fam108B counter inactive, LYPLA1 inh inactive, PME-1 primary inactive, PAD4 FP inh 20.9, LYPLA2 counter inactive and PAD4 confirm inactive.
Screening Cc1nnc(N/N=C/c2cccc(OCc3ccc(Cl)c(Cl)c3)c2)n1N returned Fam108B counter inactive, LYPLA1 inh inactive, PME-1 primary inactive, RBBP9 inh inactive, PAD4 FP inh 33, LYPLA2 counter inactive and PAD4 confirm inactive.
CCC(Sc1nc(C)cc(C)n1)C(=O)NC1=NN=C(c2ccc(C)cc2)CS1 (stereo not drawn) was read as Fam108B counter inactive, LYPLA1 inh inactive, PME-1 primary inactive, RBBP9 inh inactive, PAD4 FP inh 66.1, LYPLA2 counter inactive and PAD4 confirm 55.4.
Screening Cc1cccc(NC(=S)NCCc2ccc3c(c2)OCCO3)c1C returned Fam108B counter inactive, LYPLA1 inh inactive, PME-1 primary inactive, RBBP9 inh inactive, PAD4 FP inh inactive and LYPLA2 counter inactive.
`Cc1ccccc1-c1cc2c(nn1)-c1ccccc1C2=O` gave Fam108B counter inactive, LYPLA1 inh inactive, PME-1 primary inactive, RBBP9 inh inactive, PAD4 FP inh 58, LYPLA2 counter inactive and PAD4 confirm inactive.
Cn1nnnc1SCC(=O)N1CCN(S(=O)(=O)c2ccc(Cl)cc2)CC1 was read as Fam108B counter inactive, LYPLA1 inh inactive, PME-1 primary inactive, RBBP9 inh inactive, PAD4 FP inh 17, LYPLA2 counter inactive and PAD4 confirm inactive.
Screening COc1cc(C(=O)NC(=S)N2CCN(C)CC2)cc(OC)c1OC returned PAD4 FP inh inactive.
Cc1cc(NC(=O)CN2CCN(C/C=C/c3ccccc3)CC2)c([N+](=O)[O-])cc1C was read as Fam108B counter inactive, LYPLA1 inh inactive, PME-1 primary inactive, RBBP9 inh inactive, PAD4 FP inh inactive and LYPLA2 counter inactive.
For O=C(O)CCN1C(=O)c2ccc(Oc3ccc4c(c3)C(=O)N(CCC(=O)O)C4=O)cc2C1=O the results were Fam108B counter inactive, LYPLA1 inh inactive, PME-1 primary inactive, RBBP9 inh inactive, PAD4 FP inh inactive and LYPLA2 counter inactive.
`O=Cc1ccccc1-n1cccn1` gave Fam108B counter inactive, LYPLA1 inh inactive, PME-1 primary inactive, RBBP9 inh inactive, PAD4 FP inh inactive and LYPLA2 counter inactive.

Screens: PubChem BioAssay, The Scripps Research Institute Molecular Screening Center
